Bioassay records: PubChem BioAssay, Broad Institute
Most compounds without a hit are left out; they make up all but 2.9% or so of the library.
Cneo AK release: causes C. neoformans cell lysis; AID 651654; hit rate 0.2% among 360,000; adenylate kinase release luminescence, 4 h; normalised: neutral wells 0, clomiphene wells 100; lysis activity, % at 15 µM;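 active = mean lysis activity across replicates of at least 80%, whatever share of replicates individually reach that level; inactive = mean lysis activity below 80%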
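Material – Cryptococcus neoformans yeast cells · Quantity – 5 × 10^6 yeast cells/mL · Buffer or medium – YPD medium · Compound – single dose · Timing – 4 h static compound exposure, 37 °C, read 1 h post-reagent · Signal – adenylate kinase release luminescence · Read-out basis – lysis from increased AK signal · Benchmarks – Clomiphene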
FGF22 binding: binders of recombinant human FGF22 by thermal shift | Q9HCT0 | SYPRO orange fluorescence; percent of sucrose octasulfate shift, DMSO zero | activity (Tm shift, normalised), % at 9.99 µM | hit rate 1.5% among 340,000 | AID 651658;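 active = mean Tm shift, scaled 0 neutral to 100 positive control, at about 1.3% or above, every replicate too, limit read from the data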
Target sequence (Q9HCT0 whole entry, looked up): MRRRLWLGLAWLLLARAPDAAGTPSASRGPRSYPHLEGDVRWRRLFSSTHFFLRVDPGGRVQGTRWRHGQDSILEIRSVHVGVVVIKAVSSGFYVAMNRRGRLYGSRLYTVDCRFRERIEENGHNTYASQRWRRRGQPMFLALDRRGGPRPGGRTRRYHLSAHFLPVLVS
Vif inh: HIV Vif inhibition | hit rate 0.35% among 340,000 | inhibition, % at 7.49 µM | HEK293T cells, Vif self-association by quenched fluorescence, imaging, 24 h; in the data active = inhibition above about 50%, passing the limit was not always enough
Ecoli rRNA inh: inhibits bacterial ribosomal RNA function over humanized ribosomes | E. coli WT GFP vs humanized-ribosome RFP mutants, fluorescence, 24 h; stronger effect = lower value; DMSO median 0, no signal -100 | GFP signal change (wild-type ribosome), % (concentration not given with the values) | hit rate 1.6% among 350,000 | AID 720706;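 active = significant combined selectivity score with lowered wild-type GFP, culture density cut under 30%, mutant RFP and density less affected; inactive = any of these conditions unmet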
PglD inh: blocks C. jejuni PglD acetyltransferase activity; purified PglD enzyme, DTNB colorimetric CoA detection; inhibition, % at 12.5 µM; hit rate 0.098% among 360,000; AID 602405; in the data active = inhibition above about 16%, passing the limit was not always enough
PGC1a acetyl inh: PGC1a acetylation modulation, inhibitor mode; U2OS PGC1a acetylation, AlphaScreen anti-acetyl-lysine; with virally co-expressed GCN5 acetyltransferase; inhibition, % at 15.6 µM; hit rate 0.17% among 350,000; AID 651687;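 active = every replicate shows inhibition of at least 40%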;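 note: 0% = neutral control wells and 100% = positive control wells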
Active calls of the source: *; i = inactive; / = no result shown.

SMILES	Cneo AK release	FGF22 binding	Vif inh	Ecoli rRNA inh	PglD inh	PGC1a acetyl inh
Oc1ccc(NCc2ccc(OCc3ccccc3)cc2)cc1	-3	0	22	7	-3	-4
CC(=O)N1CC2(C1)[C@H](c1ccc(-c3cccc(F)c3)cc1)[C@H](CO)N2CC1CC1	/	/	/	-4	/	0
CCOC(=O)C(=O)Cc1cccnn1	/	43*	1	/	/	6
C[C@@H]1CN([C@H](C)CO)C(=O)c2cc(C3=CCCCC3)cnc2O[C@H]1CN(C)Cc1cccnc1	36	0	/	1	1	-20
S=c1[nH]nc(-c2cc(-c3ccccc3)n[nH]2)n1/N=C/c1cccc(Cl)c1	/	0	-3	-17*	/	-3
C/C(=N\NC(=O)COc1ccc(C(C)(C)C)cc1)c1ccc(N2CCOCC2)cc1	/	44*	-1	-8	/	/
N#C/C(=C(\O)Cc1ccccc1)c1nc2ccccc2[nH]1	1	/	6	/	19	-4
CC(C)C[C@H]1CN([C@@H](Cc2ccc(O)cc2)CN2CCCC2CN2C(=S)NC[C@@H]2Cc2ccccc2)C(=S)N1CC1CCCCC1 (stereo partly drawn)	/	0	/	9	/	/
CCCc1cc(C(=O)Nc2cccc3ccccc23)n(C)n1	0	0	-7	-30*	5	-5
O=C(Nc1cc(F)cc(F)c1)c1ccc(NCCc2ccccc2)c([N+](=O)[O-])c1	-1	/	i	/	-3	4
COC(=O)COc1ccc(/C=N/NC(=O)CN(c2ccccc2OC)S(=O)(=O)c2ccccc2)cc1	-16	0	57*	3	-3	/
CC(C)CC(=NNC(=O)c1ccncc1)c1cc(Cl)ccc1O	-1	0	55*	-60	3	23
CCn1c(=O)c(C(=O)Nn2c(C)nc3ccccc3c2=O)c(O)c2ccccc21	3	/	2	/	-1	-1
Cc1ccc(/C=C2\SC(=S)N(NS(=O)(=O)c3ccc(C)cc3)C2=O)cc1	121*	0	-3	-40	-13	15
Cc1ccc(/C=C/S(=O)(=O)NCC(=O)O)cc1	/	43*	1	23	/	6
COc1ccc(/C=N/NC(=O)c2cccc(NC(=O)c3ccccc3Cl)c2)cc1OC	/	43*	4	-14	/	5
CCCNC(=O)Nc1ccc2c(c1)C(=O)N(C)C[C@H](OC)[C@@H](C)CN(C(=O)C1CCOCC1)[C@@H](C)CO2	2	0	/	3	7	7
O=C(C[C@@H]1C=C[C@H](NS(=O)(=O)c2ccc(F)cc2)[C@@H](CO)O1)NC1CCC1	0	0	/	1	-4	-20
Cc1ccc(CNC(C)(C)CO)cc1	/	/	-5	/	/	/
COc1ccc(C2CC(c3ccccc3)=NN2S(=O)(=O)c2ccccc2)cc1 (stereo not drawn)	1	0	-8	-4	-4	-21
CN1C(=O)c2cc(NC(=O)c3cccc(F)c3)ccc2OC[C@H]2O[C@H](CC(=O)N3CCc4ccccc4C3)CC[C@@H]21	2	0	/	-6	-4	-12
S=C(NCc1ccccn1)NN=Cc1ccccn1	/	0	7	-19*	/	/
CCOC(=O)Cc1csc(NC(=O)c2cc3ccccc3o2)n1	/	/	-3	-19*	/	4
S=c1[nH]nc(-c2ccc3ccccc3n2)n1-c1ccc2c(c1)OCCO2	/	0	7	-33*	/	6
CC(C)c1cccc(C(C)C)c1NC(=S)Nc1cccc(Cl)c1	2	0	-5	-26*	0	4
SMILES	Cneo AK release	FGF22 binding	Vif inh	Ecoli rRNA inh	PglD inh	PGC1a acetyl inh
O=C(Nc1ccc(F)cc1)N[C@@H]1CC[C@H](CCn2cc(-c3ccc(F)cc3)nn2)O[C@@H]1CO	0	0	/	-7	0	-4
COc1ccc(NC(=O)N(C)C[C@@H]2Oc3ccc(NC(=O)Cc4cn(C)c5ccccc45)cc3CC(=O)N([C@H](C)CO)C[C@H]2C)cc1	6	0	/	5	1	2
CCNC(=O)C[C@@H]1CC[C@@H]2[C@@H](COc3ccc(NC(=O)Nc4cccc(C)c4)cc3C(=O)N2C)O1	7	0	/	3	3	0
O=C(C[C@H]1C=C[C@@H](NS(=O)(=O)c2cccc(F)c2)[C@@H](CO)O1)N1CCCCC1	7	0	/	-2	2	-8
O=C(CSc1nnc(NC(=O)c2ccccc2F)s1)NC1CCCC1	0	0	9	-3	3	/
CCNC(=O)COc1ccc(/C=N/NC(=O)c2cccnc2)cc1OC	/	0	11	21	/	-12
CC(/C=C1\SC(=S)N(C(C(=O)O)c2ccccc2)C1=O)=C\c1ccccc1 (stereo not drawn)	/	0	-7	-27*	/	-8
CN1CCN(C(=O)C[C@@H]2CC[C@@H]3[C@H](COC[C@@H](O)CN3C(=O)Cc3ccccc3)O2)CC1	0	0	/	0	0	6
CCOc1ccc(N=C2NC(=O)S/C2=C\c2ccc(N(C)C)cc2)cc1	-4	/	148*	/	-3	1
CCOC(=O)c1[nH]c(C)c(C(=O)Nc2cc(OC)ccc2OC)c1C	0	/	54*	/	4	-64
CCCCCCCn1c(=N)n(CC(O)c2ccco2)c2ccccc21 (stereo not drawn)	2	44*	-22	-39	/	-15
O=C(C[C@H]1C=C[C@@H](NC(=O)C2CCC2)[C@H](CO)O1)NCc1ccncc1	0	0	/	2	0	2
ClC1(Cl)CC1CSc1nc2ccccc2[nH]1 (stereo not drawn)	/	1	8	-28*	/	/
Cc1ccccc1NC(=S)NC(=O)CCc1ccccc1	103*	/	0	/	-3	8
COc1ccc(NC(=O)N(C)C[C@H]2OCCCC[C@@H](C)Oc3ccc(NS(=O)(=O)c4ccc(Cl)cc4)cc3C(=O)N([C@H](C)CO)C[C@@H]2C)cc1	-2	0	/	1	-3	5
O=C(CN1CCOCC1)Nc1ccc(OC(F)(F)F)cc1	1	0	-12	17	-2	/
CC(C)NC(=O)N1C[C@H]2[C@@H](c3ccccc31)[C@@H](CO)N2C(=O)c1ccccc1	-6	1	/	-2	-2	0
NS(=O)(=O)c1ccc(CCNC(=O)C2CCN(C(=O)Nc3ccccc3)CC2)cc1	2	0	55*	8	1	1
COCCCN1C(=O)C(CC(=O)NCc2cccc3ccccc23)CC(C(=O)N2CCOCC2)=C1C (stereo not drawn)	-1	0	67*	10	1	6
